Measured values: ChEMBL document CHEMBL3588754, “Parallel Synthesis of Hexahydrodiimidazodiazepines Heterocyclic Peptidomimetics and Their in Vitro and in Vivo Activities at μ (MOR), δ (DOR), and κ (KOR) Opioid Receptors” (J Med Chem, 2015)
Active and inactive are the calls of the source.

What was measured:
Mus musculus [1] = experiment: Antinociceptive effect in icv dosed C57BL/6 mouse assessed as tail withdrawal latency measured up to 2 hrs by 55 degC Warm water tail withdrawal assay; assay type: functional
Mus musculus [2] = experiment: Antinociceptive effect in ip dosed C57BL/6 mouse assessed as tail withdrawal latency measured up to 2 hrs by 55 degC Warm water tail withdrawal assay; assay type: functional; details: C57BL/6, Tail
Mus musculus [3] = experiment: Antinociceptive effect in po dosed C57BL/6 mouse assessed as tail withdrawal latency measured up to 2 hrs by 55 degC Warm water tail withdrawal assay; assay type: functional; details: C57BL/6, Tail
Mus musculus [4] = species on record: Mus musculus; experiment: Ratio of ED50 for antinociceptive effect in C57BL/6 mouse by 55 degC Warm water tail withdrawal assay to ED50 for analgesic activity in C57BL/6 mouse by acetic acid writhing assay; assay type: functional
Summary of the method: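 Index from ip ED50 values in adult male C57BL/6J mice given ip doses in 1:1:8 ethanol/Tween-80/saline (n = 8/dose). Tail-withdrawal: 55 °C water, read at 30 min, % antinociception against baseline with a 15 s cutoff. Writhing: 0.9% acetic acid ip 25 min post-dose, writhes counted over 15 min, compared with vehicle. ED50 from regression; ratio is tail-withdrawal/writhing.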

Mu-type opioid receptor = Mu-type opioid receptor (Rattus norvegicus, UniProt P33535); experiment: Displacement of [3H]DAMGO from mu opioid receptor in rat cortices by competition binding assay
Summary of the method: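 Rat cortex membranes were prepared in 50 mM Tris pH 7.4, preincubated at 37 °C for 30 min, and resuspended with 2 mg/mL bovine serum. Assay used 2 nM [3H]DAMGO. Binding was stopped by filtration through BSA-soaked GF/B filters, followed by scintillation counting. IC50 was converted to Ki. Values are mean ± SD of two experiments, each in duplicate.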

[5] = target: Kappa-type opioid receptor (Cavia porcellus, UniProt P41144); experiment: Displacement of [3H]U69593 from kappa opioid receptor in guinea pig cortices and cerebella by competition binding assay
Summary of the method: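 Guinea pig cortex and cerebellum membranes were prepared in 50 mM Tris pH 7.4 with 10 mM MgCl2. Assay used 2 nM [3H]U69,593, incubated 2 h at 25 °C. Unlabeled U50,488 defined nonspecific binding. Filtration was through GF/B filters, with scintillation counting. Ki is mean ± SD of two experiments, each in duplicate.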

[6] = target: Delta-type opioid receptor (Rattus norvegicus, UniProt P33533); experiment: Displacement of [3H]DPDPE from delta opioid receptor in rat cortices by competition binding assay
Summary of the method: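 Rat cortex membranes were prepared in 50 mM Tris pH 7.4 with 10 mM MgCl2 and 200 μM PMSF. Assay used 2 nM [3H]DPDPE, incubated 2.5 h at 25 °C. Unlabeled DPDPE defined nonspecific binding. Filtration was through BSA-soaked GF/B filters, with scintillation counting. Ki is mean ± SD of two experiments, each in duplicate.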

[7] = target: Delta-type opioid receptor (Homo sapiens, UniProt P41143); experiment: Agonist activity at delta opioid receptor (unknown origin) expressed in CHO-K1 cells assessed as inhibition of forskolin-induced cAMP accumulation by FRET assay; assay type: functional, cell-based
Summary of the method: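 CHO cells stably expressing DOR, plated at 20 000 cells/well (figure legend: 100 000). Exposed to test agent with 4 μM forskolin (legend: 1 μM) in 1× PBS with 1 mM […] for 30 min at rt. HTRF cAMP read-out with europium cryptate and d2 in lysis buffer for 1 h. EC50 ± SEM from three experiments, two replicates each.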

Mus musculus [8] = experiment: Antinociceptive effect in icv treated C57BL/6 mouse assessed as tail withdrawal latency at 30 nM, icv measured up to 2 hrs by 55 degC Warm water tail withdrawal assay; assay type: functional
Mus musculus [9] = experiment: Antinociceptive effect in C57BL/6 mouse assessed as tail withdrawal latency at 10 mg/kg, ip measured up to 2 hrs by 55 degC Warm water tail withdrawal assay; assay type: functional
Mus musculus [10] = experiment: Antinociceptive effect in C57BL/6 mouse assessed as tail withdrawal latency at 30 mg/kg, po measured up to 2 hrs by 55 degC Warm water tail withdrawal assay; assay type: functional
Mus musculus [11] = experiment: Antinociceptive effect in icv dosed C57BL/6 mouse assessed as tail withdrawal latency measured up to 2 hrs by 55 degC Warm water tail withdrawal assay in presence of 0.5 mg/kg, sc naltrindole; assay type: functional, organism-based
Mus musculus [12] = experiment: Analgesic activity in ip dosed C57BL/6 mouse assessed as inhibition of acetic acid-induced writhing response measured after 5 mins by acetic acid writhing assay; assay type: functional; details: C57BL/6, ip
Summary of the method: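 Adult male C57BL/6J mice, eight per dose, were given a single graded ip dose in 1:1:8 ethanol/Tween-80/saline vehicle. After 25 min they received 0.9% acetic acid ip. Writhes were counted for 15 min starting 5 min later. % antinociception was taken relative to the ip vehicle group, and ED50 with 95% CI was obtained by regression.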

Mus musculus [13] = experiment: Antinociceptive effect in icv dosed MOR knock out C57BL/6 mouse assessed as tail withdrawal latency measured up to 2 hrs by 55 degC Warm water tail withdrawal assay; assay type: functional, organism-based
Mus musculus [14] = experiment: Antinociceptive effect in icv dosed KOR knock out C57BL/6 mouse assessed as tail withdrawal latency measured up to 2 hrs by 55 degC Warm water tail withdrawal assay; assay type: functional, organism-based
Mus musculus [15] = experiment: Antinociceptive effect in icv dosed C57BL/6 mouse assessed as tail withdrawal latency measured up to 2 hrs by 55 degC Warm water tail withdrawal assay in presence of 4 nmol, icv ICI174864; assay type: functional, organism-based
Mus musculus [16] = experiment: Antinociceptive effect in C57BL/6 mouse assessed as tail withdrawal latency measured at 30 nM, icv up to 2 hrs by 55 degC Warm water tail withdrawal assay in presence of 30 nM, icv naloxone methiodide on same side of blood brain barrier impermeable opioid antagonist; assay type: functional, organism-based
Summary of the method: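 Adult male C57BL/6J mice, 55 °C warm-water tail withdrawal. Naloxone methiodide pretreatment (30 nmol icv or 30 mg/kg sc) 30 min before the test agent (30 nmol icv in 50% DMSO/saline, or 10 mg/kg ip in 1:1:8 ethanol/Tween-80/saline). Read 30 min after the test agent. % antinociception vs baseline latency with 15 s cutoff. n = 8, mean ± SEM, one-way ANOVA/Tukey.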

Mus musculus [17] = experiment: Antinociceptive effect in C57BL/6 mouse assessed as tail withdrawal latency measured at 10 mg/kg, ip […] by 55 degC Warm water tail withdrawal assay in presence of 30 mg/kg, sc naloxone methiodide on same side of blood brain barrier impermeable opioid antagonist; assay type: functional, organism-based
Mus musculus [18] = experiment: Antinociceptive effect in C57BL/6 mouse assessed as tail withdrawal latency measured at 30 nM, icv […] by 55 degC Warm water tail withdrawal assay in presence of 30 nM, icv naloxone methiodide on other side of blood brain barrier impermeable opioid antagonist; assay type: functional, organism-based
Mus musculus [19] = experiment: Antinociceptive effect in C57BL/6 mouse assessed as tail withdrawal latency […] by 55 degC Warm water tail withdrawal assay in presence of 30 mg/kg, sc naloxone methiodide on other side of blood brain barrier impermeable opioid antagonist; assay type: functional, organism-based
Mus musculus [20] = experiment: Antinociceptive effect in C57BL/6 mouse assessed as tail withdrawal latency measured up to 2 hrs by 55 degC Warm water tail withdrawal assay in presence of 10 mg/kg, ip morphine; assay type: functional, organism-based
Summary of the method: (§1)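 Test agent given to male C57BL/6J mice 2 h before agonist challenge: morphine 10 mg/kg ip, U50,488 10 mg/kg ip, or SNC-80 100 nmol icv. 55 °C warm-water tail withdrawal read 30 min after the agonist. % antinociception relative to baseline latency with 15 s cutoff.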

Mus musculus [21] = experiment: Antinociceptive effect in C57BL/6 mouse assessed as tail withdrawal latency measured up to 2 hrs by 55 degC Warm water tail withdrawal assay in presence of 100 nM, icv SNC80; assay type: functional, organism-based; summary of the method: as §1
Mus musculus [22] = experiment: Antinociceptive effect in C57BL/6 mouse assessed as tail withdrawal latency measured up to 2 hrs by 55 degC Warm water tail withdrawal assay in presence of 10 mg/kg, ip U50488; assay type: functional, organism-based; summary of the method: as §1
Serum = experiment: Drug uptake in C57BL/6 mouse serum at 30 mg/kg, po after 30 mins by LC-MS/MS analysis; assay type: ADME, organism-based; details: in vivo, 0.5 h
Summary of the method: (§2)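 Male C57BL/6J mice dosed orally at 30 mg/kg in 1:1:8 ethanol/Tween-80/saline, killed at 30, 60, or 90 min. Serum deproteinized with 4 volumes of cold MeCN. Perfused brains homogenized. Supernatants dried and reconstituted in 20% MeCN. C18 LC–MS/MS with summed ion-transition peak areas. Two mice per time point, mean peak area ± SEM.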

Brain = experiment: Drug uptake in C57BL/6 mouse brain at 30 mg/kg, po after 30 mins by LC-MS/MS analysis; assay type: ADME, organism-based; details: in vivo, 0.5 h; summary of the method: as §2
Mus musculus [23] = experiment: Antinociceptive tolerance in C57BL/6 mouse assessed as tail withdrawal latency measured treated at 5 nmol, icv first dose second dose after 8 hrs by 55 degC Warm water tail withdrawal assay; assay type: functional
Summary of the method: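 Acute tolerance was tested in C57BL/6J mice, 8 per dose. The first icv dose was given at time 0: 3 nmol morphine or 5 nmol test agent. A second icv dose between 0.3 and 100 nmol followed 8 h later. Tail withdrawal at 55 °C was measured 30 min after the second injection. Tolerance was judged from the shift in ED50 between single and repeated treatment.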

Mus musculus [24] = experiment: Toxicity in C57BL/6 mouse assessed as coordinated locomotor activity at 30 nM, icv up to 60 mins; assay type: organism-based; details: in vivo, icv_or_intrathecal, 1 h, 0.03 µM
Summary of the method: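 Rotorod test after seven habituation trials, the last used as baseline. Test agent 30 nmol icv, vehicle 50% DMSO/saline. Accelerating trials (0–20 rpm, 180 s max) from 10 min over 60 min. Latency to fall expressed as % change from baseline. n = 8–16 per group, repeated-measures/two-way ANOVA with Tukey.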

`CN1CC[C@]23c4c5ccc(O)c4O[C@H]2[C@@H](O)C=C[C@H]3[C@H]1C5` [MORPHINE] was tested, and the Activity (Mus musculus [1]) was “Dose-dependent effect”, the ED50 (Mus musculus [2]) was 3.91 mg/kg and the ED50 (Mus musculus [3]) was 2.07 mg/kg. For the same compound, the “Ratio ED50” value (Mus musculus [4]) was 2.23.

With `CC(C)[C@H]1CN=C2C=C3N[C@@H](Cc4ccc(O)cc4)CN3[C@@H](Cc3ccccc3)CN21` the Ki (Mu-type opioid receptor) was 5.04 µM, the Ki [5] was 1.95 µM and the Ki [6] was ≥ 10 µM.

With `Oc1ccc(C[C@H]2CN3C(=CC4=NC[C@H](Cc5ccc(O)cc5)N4C[C@@H]3Cc3ccc(O)cc3)N2)cc1` the Ki (Mu-type opioid receptor) was 0.552 µM, the Ki [5] was 3.76 µM and the Ki [6] was 0.316 µM.

`Oc1ccc(C[C@H]2CN3C(=CC4=NC[C@H](Cc5ccccc5)N4C[C@@H]3Cc3ccc(O)cc3)N2CCc2ccccc2)cc1` showed a Ki (Mu-type opioid receptor) of 0.878 µM, a Ki [5] of 1.31 µM and a Ki [6] of 0.188 µM.

For `CC(C)C[C@H]1CN2C(=CC3=NC[C@H](Cc4ccccc4)N3C[C@@H]2Cc2ccc(O)cc2)N1`, the Ki (Mu-type opioid receptor) was 1.33 µM, the Ki [5] was 3.44 µM and the Ki [6] was 0.057 µM. For the same compound, the EC50 [7] was 6.36 µM.

Work on `Oc1ccc(C[C@H]2CN3C(=CC4=NC[C@H](Cc5ccc(O)cc5)N4C[C@@H]3Cc3ccccc3)N2CCc2ccccc2)cc1` yielded a Ki (Mu-type opioid receptor) of 0.393 µM, a Ki [5] of 0.767 µM and a Ki [6] of 0.05 µM.

For `CC(C)C[C@H]1CN2C(=CC3=NC[C@H](Cc4ccccc4)N3C[C@@H]2Cc2ccc(O)cc2)N1CCc1ccccc1`, the Ki (Mu-type opioid receptor) was 0.949 µM, the Ki [5] was 0.642 µM and the Ki [6] was 0.037 µM. For the same compound, the EC50 [7] was 1.64 µM.

In the case of `CC(C)C[C@H]1CN2C(=CC3=NC[C@H](C(C)C)N3C[C@@H]2Cc2ccc(O)cc2)N1`, the Ki (Mu-type opioid receptor) is reported as 1.19 µM, the Ki [5] is reported as 0.209 µM and the Ki [6] is reported as 0.215 µM.

Compound `CC(C)C[C@H]1CN2C(=CC3=NC[C@H](C(C)C)N3C[C@@H]2Cc2ccc(O)cc2)N1CCc1ccccc1` has a Ki [5] of 0.023 µM, a Ki [6] of 0.032 µM and an EC50 [7] of 0.366 µM. For the same compound, the Activity (Mus musculus [1]) was “Dose-dependent effect”, the ED50 (Mus musculus [2]) was 5.09 mg/kg and the ED50 (Mus musculus [3]) was 23.2 mg/kg. It also gave a Time (Mus musculus [8]) of 80 min, a Time (Mus musculus [9]) of 80 min and a Time (Mus musculus [10]) of 110 min. The inhibition (Mus musculus [11]) was “inactive”, the ED50 (Mus musculus [12]) was 0.07 mg/kg and the inhibition (Mus musculus [13]) was “inactive”. The inhibition (Mus musculus [14]) was “inactive”, the inhibition (Mus musculus [15]) was “inactive” and the inhibition (Mus musculus [16]) was “inactive”. For the same compound, the inhibition (Mus musculus [17]) was “inactive”, the Activity (Mus musculus [18]) was “Active” and the Activity (Mus musculus [19]) was “Active”. The Activity (Mus musculus [20]) was “Active”, the Activity (Mus musculus [21]) was “Active” and the Activity (Mus musculus [22]) was “Active”. The Drug uptake (Serum) was “Active”, the Drug uptake (Brain) was “Not Active” and the ED50 (Mus musculus [23]) was 2.32 nmol. The Activity (Mus musculus [24]) was “Non-toxic”.
